ChEMBL document CHEMBL4382255, “Design, synthesis and activity of Mnk1 and Mnk2 selective inhibitors containing thieno[2,3-d]pyrimidine scaffold” (Eur J Med Chem, 2019)
Activity calls are given as the source filed them. Unless noted, the rule behind the calls is not given here.

Columns and labels:
[1] = system: 3T3-L1; experiment: Effect on total eIF4E protein level in mouse 3T3L1 cells at 3 uM after 2 hrs by Western blot analysis; format: ADME, cell-based; settings: 3t3-l1, 2 h
Summary of the method: (§1)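 Mouse 3T3-L1 pre-adipocytes (DMEM high glucose, 10% heat-inactivated FBS, 37 °C, 5% CO₂) treated 2 h with compounds at 3 μM or lower concentrations down to 0.1 μM final; DMSO vehicle 0.03-0.05% final. RIPA lysates cleared, equal protein resolved by SDS-PAGE, immunoblotted for P-eIF4E and total eIF4E, fluorescent secondary detection.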

[2] = species on record: Mus musculus; experiment: Inhibition of MNK in mouse 3T3L1 cells assessed as reduction of eIF4E phosphorylation at 3 uM after 2 hrs by Western blot analysis; format: cell-based; summary of the method: as §1
[3] = species on record: Mus musculus; experiment: Inhibition of MNK in mouse 3T3L1 cells assessed as reduction of eIF4E phosphorylation at 0.1 uM after 2 hrs by Western blot analysis; format: cell-based; summary of the method: as §1
[4] = biological target: T1, MAP kinase-interacting serine/threonine-protein kinase 1/2 (Homo sapiens) (UniProt Q9HBH9+Q9BUB5); experiment: Inhibition of MNK in human MDA-MB-231 cells assessed as decrease in eIF4E phosphorylation at 1 uM after 2 hrs by Western blot analysis; format: cell-based
Summary of the method: (§2)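 MDA-MB-231 cells treated with inhibitor at indicated concentrations for 2 h, or at 3 μM for times up to 72 h (DMSO vehicle <0.05%). Cells lysed in RIPA buffer; supernatants analysed by SDS-PAGE and western blot for P-eIF4E and total eIF4E. CGP57380 at 30 μM as reference.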

[5] = biological target: MAP kinase-interacting serine/threonine-protein kinase 1 (Homo sapiens) (UniProt Q9BUB5); experiment: Inhibition of GST-fused MNK1a (unknown origin) expressed in HEK293 cells using eIF4E as substrate after 30 mins by Western blot analysis; format: cell-based
Summary of the method: (§3)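 GST-MNK1a or GST-MNK2a expressed in transfected HEK293 cells, purified by glutathione pull-down. Incubated in 25 mM Tris-HCl pH 7.5, 50 mM KCl, 2 mM MgCl₂ with 20 µM ATP and 65 ng E. coli-expressed eIF4E, 30 °C, 30 min, ± inhibitor. Stopped with sample buffer; immunoblotted for P-eIF4E Ser209, eIF4E and GST. Conditions pre-set within linear range.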

[6] = biological target: Mitogen-activated protein kinase 1 and 3 (ERK2 and ERK1) (Mus musculus) (UniProt P63085+Q63844); experiment: Inhibition of ERK1/2 phosphorylation at Thr202/Tyr204 residues in mouse 3T3L1 cells at 0.1 to 5 uM after 2 hrs by Western blot analysis; format: cell-based
Summary of the method: (§4)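 3T3-L1 cells treated 2 h with inhibitor at indicated concentrations (DMSO <0.05% v/v). RIPA lysates, equal protein by Bradford, SDS-PAGE and western blot with phospho-specific antibodies (ERK, RSK, PKB Ser473, 4E-BP1, rpS6); fluorescent secondary imaging. Quantified from three independent experiments, SEM error bars.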

[7] = species on record: Mus musculus; experiment: Inhibition of mTORC1 in mouse 3T3L1 cells assessed as reduction in 4EBP1 at Ser65 residue phosphorylation at 0.1 to 5 uM after 2 hrs by Western blot analysis; format: cell-based; summary of the method: as §4
[8] = biological target: MAP kinase-interacting serine/threonine-protein kinase 2 (Mus musculus) (UniProt Q8CDB0); experiment: Inhibition of MNK2 in MNK1-knockout C57BL/6J mouse embryonic fibroblasts assessed as decrease in eIF4E phosphorylation at 0.5 uM after 2 hrs by Western blot analysis
Summary of the method: (§5)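 MEFs from E13.5 C57BL/6J embryos, wild-type, MNK1-KO or MNK2-KO (DMEM, 10% FBS), treated 2 h with inhibitor at indicated concentrations, including a lower-concentration series in MNK1-KO cells; CGP57380 at 50 μM as reference. Lysates analysed by SDS-PAGE/western blot for P-eIF4E; quantified from three independent experiments, SEM.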

[9] = biological target: T1, MAP kinase-interacting serine/threonine-protein kinase 1/2 (Homo sapiens); experiment: Inhibition of MNK in human MDA-MB-231 cells assessed as decrease in eIF4E phosphorylation at 3 uM up to 72 hrs by Western blot analysis; format: cell-based; summary of the method: as §2
[10] = biological target: MAP kinase-interacting serine/threonine-protein kinase 2 (Mus musculus) (UniProt Q8CDB0); experiment: Inhibition of MNK2 in C57BL/6J mouse embryonic fibroblasts assessed as decrease in eIF4E phosphorylation at 5 uM after 2 hrs by Western blot analysis; summary of the method: as §5
[11] = species on record: Mus musculus; experiment: Inhibition of mTORC1 in mouse 3T3L1 cells assessed as reduction in rpS6 phosphorylation at Ser240/244 residues at 0.1 to 5 uM after 2 hrs by Western blot analysis; format: cell-based; summary of the method: as §4
[12] = biological target: MAP kinase-interacting serine/threonine-protein kinase 1 (Mus musculus) (UniProt O08605); experiment: Inhibition of MNK1 in C57BL/6J mouse embryonic fibroblasts assessed as decrease in eIF4E phosphorylation at 0.1 to 0.3 uM after 2 hrs by Western blot analysis relative to control; summary of the method: as §5
[13] = biological target: MAP kinase-interacting serine/threonine-protein kinase 1 (Mus musculus) (UniProt O08605); experiment: Inhibition of MNK1 in MNK2-knockout C57BL/6J mouse embryonic fibroblasts assessed as decrease in eIF4E phosphorylation at 0.3 to 5 uM after 2 hrs by Western blot analysis; summary of the method: as §5
[14] = biological target: MAP kinase-interacting serine/threonine-protein kinase 1 (Mus musculus) (UniProt O08605); experiment: Inhibition of MNK1 in C57BL/6J mouse embryonic fibroblasts assessed as decrease in eIF4E phosphorylation at 5 uM after 2 hrs by Western blot analysis; summary of the method: as §5
[15] = species on record: Mus musculus; experiment: Inhibition of ERK signalling in mouse 3T3L1 cells assessed as reduction in RSK phosphorylation at […] residue at 0.1 to 5 uM after 2 hrs by Western blot analysis; format: cell-based; summary of the method: as §4
[16] = biological target: MAP kinase-interacting serine/threonine-protein kinase 2 (Mus musculus) (UniProt Q8CDB0); experiment: Inhibition of MNK2 in MNK1-knockout C57BL/6J mouse embryonic fibroblasts assessed as decrease in eIF4E phosphorylation at 0.003 to 0.03 uM after 2 hrs by Western blot analysis; summary of the method: as §5
[17] = biological target: MAP kinase-interacting serine/threonine-protein kinase 2 (Homo sapiens) (UniProt Q9HBH9); experiment: Inhibition of GST-fused MNK2a (unknown origin) expressed in HEK293 cells using eIF4E as substrate after 30 mins by Western blot analysis; format: cell-based; summary of the method: as §3
[18] = species on record: Mus musculus; experiment: Inhibition of mTORC2 in mouse 3T3L1 cells assessed as reduction in PKB phosphorylation at Ser473 residue at 0.1 to 5 uM after 2 hrs by Western blot analysis; format: cell-based; summary of the method: as §4
[19] = system: MDA-MB-231; experiment: Antimigratory activity against human MDA-MB-231 cells after 24 hrs by DAPI staining-based Transwell assay; format: functional, cell-based
Summary of the method: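 MDA-MB-231 cells pre-treated with inhibitor 60 min, then 3 x 10⁵ cells seeded into 8 μm-pore Transwell inserts pre-coated with 10 μg/ml collagen (collagen as attractant). After 24 h, migrated cells in bottom well stained with DAPI, imaged at ×10 and counted. Triplicate assays, mean ± SEM.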

Chain of MAP kinase-interacting serine/threonine-protein kinase 2 (Mus musculus) (Q8CDB0 whole entry, the tested form may be a part): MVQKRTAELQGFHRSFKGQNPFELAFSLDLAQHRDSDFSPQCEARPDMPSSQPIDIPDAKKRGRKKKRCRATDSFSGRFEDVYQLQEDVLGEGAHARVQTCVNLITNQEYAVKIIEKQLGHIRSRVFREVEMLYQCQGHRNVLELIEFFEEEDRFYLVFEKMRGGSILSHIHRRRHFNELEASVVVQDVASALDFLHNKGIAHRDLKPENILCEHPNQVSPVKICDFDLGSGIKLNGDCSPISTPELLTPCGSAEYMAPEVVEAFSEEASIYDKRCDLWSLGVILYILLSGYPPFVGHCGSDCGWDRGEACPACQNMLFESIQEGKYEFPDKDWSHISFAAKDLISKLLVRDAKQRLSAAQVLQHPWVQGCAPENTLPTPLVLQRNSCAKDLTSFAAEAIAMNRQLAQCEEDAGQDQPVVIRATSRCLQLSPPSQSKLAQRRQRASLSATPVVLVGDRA
Chain of MAP kinase-interacting serine/threonine-protein kinase 1 (Mus musculus) (O08605 whole entry): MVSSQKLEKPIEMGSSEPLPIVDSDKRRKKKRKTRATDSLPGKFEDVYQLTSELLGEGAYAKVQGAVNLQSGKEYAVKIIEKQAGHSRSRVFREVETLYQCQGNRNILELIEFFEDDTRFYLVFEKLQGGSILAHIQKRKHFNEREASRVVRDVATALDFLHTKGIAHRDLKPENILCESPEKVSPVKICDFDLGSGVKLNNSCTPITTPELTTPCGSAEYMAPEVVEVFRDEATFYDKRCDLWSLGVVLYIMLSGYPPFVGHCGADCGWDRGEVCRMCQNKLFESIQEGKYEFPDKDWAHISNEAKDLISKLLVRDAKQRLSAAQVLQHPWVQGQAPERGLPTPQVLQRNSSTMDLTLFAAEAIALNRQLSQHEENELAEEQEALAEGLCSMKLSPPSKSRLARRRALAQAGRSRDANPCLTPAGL
Chain of Mitogen-activated protein kinase 1 and 3 (ERK2 and ERK1) (Mus musculus) (P63085 whole entry, looked up): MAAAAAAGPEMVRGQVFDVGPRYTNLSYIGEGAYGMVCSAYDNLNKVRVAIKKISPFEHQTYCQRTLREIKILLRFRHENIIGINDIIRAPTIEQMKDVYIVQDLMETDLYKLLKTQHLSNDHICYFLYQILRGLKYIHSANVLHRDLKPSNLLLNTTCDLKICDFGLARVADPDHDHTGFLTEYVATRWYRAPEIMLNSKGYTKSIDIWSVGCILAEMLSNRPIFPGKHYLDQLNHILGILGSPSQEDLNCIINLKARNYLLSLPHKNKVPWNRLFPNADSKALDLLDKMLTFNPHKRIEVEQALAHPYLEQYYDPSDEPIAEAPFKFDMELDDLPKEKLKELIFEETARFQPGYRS
Chain of Mitogen-activated protein kinase 1 and 3 (ERK2 and ERK1) (Mus musculus) (Q63844 whole entry, looked up): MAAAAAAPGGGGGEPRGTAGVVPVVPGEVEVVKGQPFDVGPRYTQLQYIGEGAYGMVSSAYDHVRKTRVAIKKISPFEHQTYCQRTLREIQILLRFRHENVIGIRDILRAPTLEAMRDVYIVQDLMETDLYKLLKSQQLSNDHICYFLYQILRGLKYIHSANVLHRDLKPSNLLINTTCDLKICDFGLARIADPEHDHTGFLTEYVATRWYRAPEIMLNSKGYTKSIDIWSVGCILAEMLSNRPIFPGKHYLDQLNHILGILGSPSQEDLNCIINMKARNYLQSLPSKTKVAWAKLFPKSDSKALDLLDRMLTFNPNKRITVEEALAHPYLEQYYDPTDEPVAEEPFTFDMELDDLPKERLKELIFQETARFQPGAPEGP
Chain of MAP kinase-interacting serine/threonine-protein kinase 2 (Homo sapiens) (Q9HBH9 whole entry, looked up, the tested form may be a part): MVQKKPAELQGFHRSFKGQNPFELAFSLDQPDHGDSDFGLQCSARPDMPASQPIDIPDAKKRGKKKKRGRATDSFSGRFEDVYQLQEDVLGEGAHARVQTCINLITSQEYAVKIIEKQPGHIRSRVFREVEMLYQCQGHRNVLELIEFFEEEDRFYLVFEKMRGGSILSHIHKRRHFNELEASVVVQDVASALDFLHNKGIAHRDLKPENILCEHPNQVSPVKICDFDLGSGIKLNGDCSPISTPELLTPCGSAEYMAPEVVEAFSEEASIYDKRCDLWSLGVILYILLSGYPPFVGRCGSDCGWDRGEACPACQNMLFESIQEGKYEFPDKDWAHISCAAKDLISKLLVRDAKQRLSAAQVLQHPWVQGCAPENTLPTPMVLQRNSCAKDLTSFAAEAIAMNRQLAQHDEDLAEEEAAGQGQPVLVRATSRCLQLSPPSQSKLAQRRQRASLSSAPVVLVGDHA
Chain of MAP kinase-interacting serine/threonine-protein kinase 1 (Homo sapiens) (Q9BUB5 whole entry, looked up, the tested form may be a part): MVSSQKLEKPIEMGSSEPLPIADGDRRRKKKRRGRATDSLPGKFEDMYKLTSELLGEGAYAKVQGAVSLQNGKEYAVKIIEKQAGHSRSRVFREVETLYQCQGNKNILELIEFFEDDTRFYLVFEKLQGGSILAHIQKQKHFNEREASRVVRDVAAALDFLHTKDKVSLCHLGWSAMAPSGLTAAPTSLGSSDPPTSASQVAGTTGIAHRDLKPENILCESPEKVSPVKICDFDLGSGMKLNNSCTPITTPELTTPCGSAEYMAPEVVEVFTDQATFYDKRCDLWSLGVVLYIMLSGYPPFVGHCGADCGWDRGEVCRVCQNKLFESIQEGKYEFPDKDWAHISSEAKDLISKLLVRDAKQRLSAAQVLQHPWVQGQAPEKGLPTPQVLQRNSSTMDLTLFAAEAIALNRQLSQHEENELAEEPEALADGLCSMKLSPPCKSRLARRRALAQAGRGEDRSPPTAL

| SMILES | Activity [1] | MNK inhibition (active/not active) [2] | further results |
| --- | --- | --- | --- |
| Cc1c(C(=O)N2CCCC2)sc2ncnc(Nc3ccc(F)cc3OC(C)C)c12 | Non-Toxic | Active |  |
| Cc1c(C(=O)NCCCN2CCOCC2)sc2ncnc(Nc3ccc(F)cc3OC(C)C)c12 | Non-Toxic | Active | inhibition of eIF4E phosphorylation (active/not active) [3]: inactive |
| COc1cc(F)ccc1Nc1ncnc2sc(C(=O)NCCCO)c(C)c12 | Non-Toxic | Active |  |
| Cc1c(C(=O)N2CCOCC2)sc2ncnc(Nc3ccc(F)cc3OC(C)C)c12 | Non-Toxic | Active |  |
| COc1cc(F)ccc1Nc1ncnc2sc(C(=O)N3CCN(C)CC3)c(C)c12 | Non-Toxic | Active |  |
| COc1cc(F)ccc1Nc1ncnc2sc(C(=O)NCCc3ccncc3)c(C)c12 | Non-Toxic | Active |  |
| COc1cc(F)ccc1Nc1ncnc2sc(C(=O)N3CCCCC3)c(C)c12 | Non-Toxic | Active |  |
| Cc1c(C(=O)NCCc2c[nH]cn2)sc2ncnc(Nc3ccc(F)cc3OC(C)C)c12 | Non-Toxic | Active | inhibition of eIF4E phosphorylation (active/not active) [3]: inactive |
| COc1cc(F)ccc1Nc1ncnc2sc(C(=O)N3CCCC3)c(C)c12 | Non-Toxic | Active |  |
| Cc1c(C(=O)OCCc2ccccc2)sc2ncnc(Nc3ccc(F)cc3OC(C)C)c12 | Non-Toxic | Active |  |
| COc1cc(F)ccc1Nc1ncnc2sc(C(=O)NCCCN3CCOCC3)c(C)c12 | Non-Toxic | Active |  |
| COc1cc(F)ccc1Nc1ncnc2sc(C(=O)N3CCOCC3)c(C)c12 | Non-Toxic | Active |  |
| Cc1c(C(=O)OCCO)sc2ncnc(Nc3ccc(F)cc3OC(C)C)c12 |  | Active |  |
| COc1cc(F)ccc1Nc1ncnc2sc(C(=O)NCC(C)(C)CN(C)C)c(C)c12 | Non-Toxic |  |  |
| Cc1c(C(=O)NCCc2ccncc2)sc2ncnc(Nc3ccc(F)cc3OC(C)C)c12 | Non-Toxic | Active | inhibition of eIF4E phosphorylation (active/not active) [3]: inactive |
| Cc1c(C(=O)NCCCN(C)C)sc2ncnc(Nc3ccc(F)cc3OC(C)CF)c12 (configuration not stated) | Non-Toxic | Active | inhibition [4]: 100%; inhibition [5]: Active; inhibition [6]: inactive; inhibition [7]: inactive; inhibition [8]: Active; inhibition [9]: Active; inhibition of eIF4E phosphorylation (active/not active) [3]: Active; inhibition [10]: 100%; inhibition [11]: inactive; inhibition [12]: 50%; inhibition [13]: Active; inhibition [14]: 100%; inhibition [15]: inactive; inhibition [16]: Active; inhibition [17]: Active; inhibition [18]: inactive; inhibition [19]: Active |
| Cc1c(C(=O)NCCCN(C)C)sc2ncnc(Nc3ccc(F)cc3OC(C)C)c12 |  | Active |  |
| Cc1c(C(=O)OCCCO)sc2ncnc(Nc3ccc(F)cc3OC(C)C)c12 | Non-Toxic | Active |  |
| Cc1c(C(=O)NCC(C)(C)CN(C)C)sc2ncnc(Nc3ccc(F)cc3OC(C)C)c12 | Non-Toxic | Active | inhibition of eIF4E phosphorylation (active/not active) [3]: inactive |
| COc1cc(F)ccc1Nc1ncnc2sc(C(=O)NC3CCCCC3)c(C)c12 | Non-Toxic | Active |  |
| COc1cc(F)ccc1Nc1ncnc2sc(C(=O)NCCCN3CCCC3)c(C)c12 | Non-Toxic | Active |  |
| Cc1c(C(=O)N2CCCCC2)sc2ncnc(Nc3ccc(F)cc3OC(C)C)c12 | Non-Toxic | Active |  |
| Cc1c(C(=O)NCCCO)sc2ncnc(Nc3ccc(F)cc3OC(C)C)c12 |  | Active |  |
| Cc1c(C(=O)N2CCN(C)CC2)sc2ncnc(Nc3ccc(F)cc3OC(C)C)c12 | Non-Toxic | Active |  |
| COc1cc(F)ccc1Nc1ncnc2sc(C(=O)NCCc3c[nH]cn3)c(C)c12 | Non-Toxic | Active |  |
| COc1cc(F)ccc1Nc1ncnc2sc(C(=O)NCCCN(C)C)c(C)c12 |  | inactive |  |
| COc1cc(F)ccc1Nc1ncnc2sc(C(=O)OCCO)c(C)c12 | Non-Toxic |  |  |
| Cc1c(C(=O)NC2CCCCC2)sc2ncnc(Nc3ccc(F)cc3OC(C)C)c12 | Non-Toxic | Active |  |
| COC(=O)c1sc2ncnc(Nc3ccc(F)cc3OC(C)C)c2c1C |  | inactive |  |
